Many of the other results were omitted from the sample, so hits are more common in it than they were.
INS promoter act: activators of insulin promoter-driven GFP, primary screen, imaging, TRM-6 cells (human fetal islet line), eGFP reporter, cell count | 130,000 tested, 0.81% active | plate-scaled: unstimulated 0, stimulated control 100 | activation, % at 2 µM;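 active = activation at 2 µM above a set limit, confirmed on inspection of the cell images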;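 note: share of cells whose green reporter signal exceeds an intensity cutoff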
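System – TRM-6 insulin promoter–eGFP reporter cells · Probe or stimulus – 0.75 µM tamoxifen as reporter inducer · Dosing – single-point 2 µM compound dose · Incubation – tamoxifen pre-incubation 15 h overnight, then compound exposure 48 h at 37 °C · Measured by – fixed-cell fluorescence microscopy, eGFP plus Hoechst · Evaluation – percent GFP-positive cells normalized to per-plate controls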
A number is an active result; i = inactive; [ ] = dose if it differs, or a comment.

SMILES | INS promoter act
Cn1c(NCc2c(O)ccc3ccccc23)nc2ccccc21 | i
COc1ccc(C2(C(=O)Nc3ccc(C(=O)O)cc3)CCOCC2)cc1 | i
C1=C(c2ccccc2)Nc2ccccc2N=C1c1ccccc1 | i
CC1CCN(C(=O)Cn2c(SCC(=O)Nc3nccs3)nc3ccccc32)CC1 | 154
COc1cccc(/C=N/NC(=O)c2nc(-c3ccccc3)cc(-c3ccccc3)n2)c1 | i
CCOC(=O)c1c(C)nc2c(c1-c1cc(OC)c(OC)c(OC)c1)C(=O)c1ccccc1-2 | i
CC(=O)/C=C1\SC(CC(=O)O)C(=O)N1c1ccccc1 (configuration not stated) | i
Cc1nn(-c2cccc(Cl)c2)c(Cl)c1/C=N/NC(=O)c1cccnc1 | i
COc1ccccc1/C=C/C(=O)NC(=S)N(C)C1CCCCC1 | i
CCS(=O)(=O)c1ccc(O)c(NC(=O)c2cc(OC)c(OC)c(OC)c2)c1 | i
CCCCN1C(=O)C(CC(=O)NCC)SC1=Nc1ccccc1 (configuration not stated) | 450.0
COC(=O)CNC(=O)C1(C)C=CCN1C(=O)c1ccccc1 (configuration not stated) | i
CC(=O)Nc1cccc(OCC(O)Cn2cnc3ccccc32)c1 (configuration not stated) | i
O=C(O)CCc1ccc(-c2cccs2)n1CC1CCCO1 (configuration not stated) | i
CCOC(=O)N1CCN(c2c(NCCN(C)Cc3ccccc3)c(=O)c2=O)CC1 | i
COC(=O)CCSCC(=O)N1N=C(c2ccc(Br)cc2)CC1c1cccc(OC)c1OC (configuration not stated) | 387
Cc1ccc(S(=O)(=O)N2CCOCC2)cc1C(=O)Nc1c(C)n(C)n(-c2ccccc2)c1=O | i
COc1ccc(-c2nnn(CC(=O)N(CC(=O)NCCC(C)C)c3ccccc3)n2)cc1OC | i
O=C1CCc2nc3sc4c(c3c(=O)n2N1)CCCC4 | 412.5
CCOC(=O)C(NC(=O)c1cccc(Cl)c1)(OCc1ccccc1)C(F)(F)F (configuration not stated) | i
CC1CCc2nc3ccc(S(=O)(=O)N4CCC(C(=O)N5CCCCCC5)CC4)cc3c(C(=O)O)c2C1 (configuration not stated) | i
CCc1ccc(CN2C(=O)c3ccccc3C2C(=O)NCc2cccnc2)cc1 (configuration not stated) | i
Cn1c(Cc2ccccc2)nnc1SCC(=O)c1cccs1 | i
Cc1cccc(OCC(=O)N/N=C/c2cc([N+](=O)[O-])ccc2N2CCOCC2)c1 | i
CCN1C(=O)/C(=C\N2CCCc3ccccc32)SC1=S | i
SMILES | INS promoter act
CCN(CC)S(=O)(=O)c1ccc(C(=O)Nc2ccc(Cc3ccncc3)cc2)cc1 | i
N#CC1=C(N)C(C#N)(C#N)C(c2cccnc2)C2COCC=C12 (configuration not stated) | i
CC(C(=O)Nc1ccc(S(=O)(=O)N2CCOCC2)cc1)N1CCN(c2ccccn2)CC1 (configuration not stated) | i
CCc1ccc(N(C(=O)CNC(=O)c2cccs2)C(C(=O)NC(C)(C)C)c2cc(OC)c(OC)c(OC)c2)cc1 (configuration not stated) | i
Cc1cc(-c2ccccc2)n2nc(C)c(C#N)c2n1 | i
COc1ccc(NS(=O)(=O)c2ccc(SC)cc2)c(OC)c1 | i
NC(=O)C1(N2CCCCC2)CCN(Cc2ccccc2Cl)CC1 | 456.3
O=C(NCCc1ccccc1)c1cccnc1N1CCCCCC1 | i
CN1CCN(C(=O)c2ccc(-n3cccc3)cc2)CC1 | i
COC(=O)c1cc(OC)c(OC)cc1NC(=S)N1CCCC(CO)C1 (configuration not stated) | i
COc1ccc(OC)c2sc(N(CCN(C)C)C(=O)c3cc(Cl)sc3Cl)nc12 | 283
CCOc1ccc2[nH]c(=O)c(CN(CCc3ccccc3)C(=O)c3cnccn3)cc2c1 | i
CCCCn1c(CN(C)Cc2ccccc2)nc2c1c(=O)n(C)c(=O)n2C | i
CCN1/C(=C/C=C/c2oc3ccc(-c4ccccc4)cc3[n+]2CC)Oc2ccc(-c3ccccc3)cc21 | 809.1[fluoresces]
CCc1ccc(S(=O)(=O)NCc2csc(-c3cccnc3)n2)s1 | 857.1
COC(=O)c1cn(C(=O)c2ccc(C)c(C)c2)c2ccccc12 | i
CCC(C)(C)NC(=O)C(c1ccc(OC)cc1)N(Cc1cccs1)C(=O)CCC(=O)Nc1cc(C)on1 (configuration not stated) | 600.0
COc1ccc(CNC(=O)C(c2cccs2)N(Cc2ccco2)C(=O)Cc2cccs2)cc1 (configuration not stated) | i
CC(=O)Nc1ccc(S(=O)(=O)N2CCC(C(=O)O)CC2)cc1 | i
CC(C)Cc1ccc(C(C)NC(=O)c2ccc(=O)[nH]c2)cc1 (configuration not stated) | 350
O=C(NCc1cccnc1)c1ccc(NC(=O)c2ccco2)cc1 | i
Cc1cc(/C=C2/C(=O)N(C)C(=S)N2C)ccc1N1CCCC1 | 376.2
CC[n+]1c(/C=C/C=C/N(C(C)=O)c2ccccc2)sc2cc(OC)ccc21 | 270.4
Cc1sc(-c2ccncc2)nc1OC(=O)c1ccccc1 | i
Cc1cc(C)n(CC(O)Cn2c3ccccc3c3ccccc32)n1 (configuration not stated) | i
